Measurements from ChEMBL document CHEMBL4043205, “Picomolar inhibition of β-galactosidase (bovine liver) attributed to loop closure” (Bioorg Med Chem, 2017).
pIC50, pKi: −log10 of the molar value. The source made the active and inactive calls. The calls are words filed in the database; no cut-off is given here.

What was measured:
[1] = Inhibition of Aspergillus oryzae beta-galactosidase using 2-chloro-4-nitrophenyl b-dgalactopyranoside substrate relative to control
[2] = Inhibition of Aspergillus oryzae beta-galactosidase using 2-chloro-4-nitrophenyl b-dgalactopyranoside substrate
[3] = biological target: T1, Beta-galactosidase (Bos taurus) (UniProt Q58D55); experiment: Competitive inhibition of bovine liver beta-galactosidase using 4-nitrophenyl-beta-D-galactopyranoside substrate measured over 240 mins at 10 mins intervals by UV/Vis spectroscopy based Lineweaver-Burk plot
T1 sequence (whole entry): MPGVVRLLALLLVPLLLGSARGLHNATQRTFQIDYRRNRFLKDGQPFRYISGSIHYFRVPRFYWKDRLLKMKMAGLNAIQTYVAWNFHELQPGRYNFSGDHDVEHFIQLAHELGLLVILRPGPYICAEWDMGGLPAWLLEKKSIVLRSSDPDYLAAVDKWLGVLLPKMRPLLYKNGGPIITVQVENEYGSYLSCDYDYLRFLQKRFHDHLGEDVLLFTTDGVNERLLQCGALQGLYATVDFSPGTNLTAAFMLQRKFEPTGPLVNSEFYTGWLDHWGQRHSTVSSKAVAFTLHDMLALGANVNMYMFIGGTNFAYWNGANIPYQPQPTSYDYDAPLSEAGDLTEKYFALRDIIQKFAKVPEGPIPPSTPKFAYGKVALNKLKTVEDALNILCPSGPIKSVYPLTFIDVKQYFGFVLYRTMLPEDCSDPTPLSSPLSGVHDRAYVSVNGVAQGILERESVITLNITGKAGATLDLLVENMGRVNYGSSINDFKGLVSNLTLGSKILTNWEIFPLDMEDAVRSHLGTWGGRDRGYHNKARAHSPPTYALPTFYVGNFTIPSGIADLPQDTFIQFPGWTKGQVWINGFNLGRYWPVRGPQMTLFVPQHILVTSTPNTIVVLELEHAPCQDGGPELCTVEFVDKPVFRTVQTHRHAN

[4] = biological target: T2, Beta-galactosidase (Bos taurus, UniProt Q58D55); experiment: Inhibition of bovine liver beta-galactosidase using 4-nitrophenyl-beta-D-galactopyranoside substrate measured over 240 mins at 10 mins intervals by UV/Vis spectroscopy
T2 sequence (Q58D55 whole entry): T1 sequence (whole entry)
Outline: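 Bovine liver enzyme in 5 mM HEPES pH 7.50; 4-nitrophenyl-β-D-galactopyranoside mixed with 11 inhibitor dilutions (stocks 0.005–200 μM), equilibrated 30 °C 30 min, then enzyme added. Absorbance at 405 nm followed 240 min; final reads converted to percent inhibition against buffer control, plotted versus log inhibitor concentration; duplicates.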

[5] = biological target: T1, Beta-galactosidase (Bos taurus); experiment: Competitive inhibition of bovine liver beta-galactosidase using 4-nitrophenyl-beta-D-galactopyranoside substrate measured over 240 mins at 10 mins intervals by UV/Vis spectroscopy based Eddie-Hofstee plot
[6] = test system: Aspergillus oryzae; experiment: Inhibition of Aspergillus oryzae beta-galactosidase using 2-chloro-4-nitrophenyl b-dgalactopyranoside substrate by Lineweaver-Burk plot
[7] = biological target: T2, Beta-galactosidase; experiment: Inhibition of bovine liver beta-galactosidase pre-incubated for 30 mins with 4-nitrophenyl-beta-D-galactopyranoside substrate before enzyme addition measured over 45 mins at 27 secs intervals by UV/Vis based spectroscopy
Outline: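 Bovine liver enzyme (stock aliquot thawed, diluted in 5 mM HEPES, kept on ice). Varied 4-nitrophenyl-β-D-galactopyranoside with fixed inhibitor, pH 7.50 HEPES, equilibrated 30 °C 30 min before enzyme; 405 nm read for 45 min. Initial rates via ε 13,300 M−1 cm−1, fitted Michaelis-Menten at ≥2 inhibitor levels; competitive Ki from K′m = Km(1+[I]/Ki); duplicates, Lineweaver-Burk check.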

[8] = test system: Aspergillus oryzae; experiment: Inhibition of Aspergillus oryzae beta-galactosidase using 2-chloro-4-nitrophenyl b-dgalactopyranoside substrate by Eddie-Hofstee plot

Row | SMILES | pIC50 [1] | pKi [2] | Inhibition mode (qualitative, Lineweaver-Burk) [3] | pIC50 [4] | competitive inhibition (qualitative call) [5] | inhibition activity [6] | pKi [7] | inhibition activity (qualitative) [8]
1 | CCCCC(CC)CNC1=N[C@H](CO)[C@H](O)[C@H](O)[C@H]1O (stereo partly specified) | 7.44 | 8.11 | Active | 7.67 | Active | Active | 9.74 | Active
2 | CCC/N=C1\N[C@H](CO)[C@H](O)[C@H](O)[C@H]1O | 6.65 | 6.83 | Active | 5.99 | Active | Active | 9.49 | Active
3 | OC[C@H]1N/C(=N\C2CCCCC2)[C@H](O)[C@@H](O)[C@H]1O | 5.31 | 6.22 | Active | < 6.00 | Active | Active | 8.63 | Active
4 | OC[C@H]1N/C(=N\Cc2ccc(F)cc2)[C@H](O)[C@@H](O)[C@H]1O | 6.48 | 8.00 | Active | 8.04 | Active | Active | 9.72 | Active
5 | O=C1N[C@H](CO)[C@H](O)[C@H](O)[C@H]1O | < 4.30 | 6.21 | Active | 5.06 | Active | Active | 5.57 | Active
6 | OC[C@H]1N/C(=N\CC2CCCCCC2)[C@H](O)[C@@H](O)[C@H]1O | 7.44 | 8.20 | Active | 7.34 | Active | Active | 9.80 | Active
7 | Cc1ccc(C/N=C2\N[C@H](CO)[C@H](O)[C@H](O)[C@H]2O)cc1 | 7.44 | 8.10 | Active | 7.24 | Active | Active | 10.15 | Active
8 | CO[C@@H]1[C@H](O)[C@@H](O)C(NCc2ccc(C)cc2)=N[C@@H]1CO | 4.39 | 5.85 | Active | 5.04 | Active | Active | 6.08 | Active
9 | CC(C)(C)c1ccc(C/N=C2\N[C@H](CO)[C@H](O)[C@H](O)[C@H]2O)cc1 | 6.91 | 7.69 | Active | 6.39 | Active | Active | 9.96 | Active
10 | OC[C@H]1N/C(=N\Cc2ccccc2F)[C@H](O)[C@@H](O)[C@H]1O | 6.93 | 7.79 | Active | 7.37 | Active | Active | 9.64 | Active
11 | OC[C@H]1N/C(=N\C2CC2)[C@H](O)[C@@H](O)[C@H]1O | 6.43 | 7.50 | Active | < 6.00 | Active | Active | 9.49 | Active
12 | COc1ccc(C/N=C2\N[C@H](CO)[C@H](O)[C@H](O)[C@H]2O)cc1 | 6.82 | 7.77 | Active | 7.58 | Active | Active | 9.92 | Active
13 | Cc1cccc(C/N=C2\N[C@H](CO)[C@H](O)[C@H](O)[C@H]2O)c1 | 6.88 | 7.53 | Active | 7.79 | Active | Active | 9.96 | Active
14 | OC[C@H]1N/C(=N\Cc2ccc(C(F)(F)F)cc2)[C@H](O)[C@@H](O)[C@H]1O | 6.91 | 7.80 | Active | 7.82 | Active | Active | 9.80 | Active
15 | OC[C@H]1N/C(=N\CCCc2ccccc2)[C@H](O)[C@@H](O)[C@H]1O | 7.44 | 8.07 | Active | 7.38 | Active | Active | 10.22 | Active
16 | Cc1ccccc1C/N=C1\N[C@H](CO)[C@H](O)[C@H](O)[C@H]1O | 6.21 | 7.63 | Active | 6.93 | Active | Active | 9.70 | Active
17 | CCCCCCC/N=C1\N[C@H](CO)[C@H](O)[C@H](O)[C@H]1O | 6.97 | 7.97 | Active | 7.62 | Active | Active | 9.96 | Active
18 | OC[C@H]1N/C(=N\Cc2cccc(F)c2)[C@H](O)[C@@H](O)[C@H]1O | 6.94 | 7.69 | Active | 8.03 | Active | Active | 9.89 | Active
19 | OC[C@H]1N/C(=N\CC2CCCCC2)[C@H](O)[C@@H](O)[C@H]1O | 7.66 | 7.95 | Active | 7.94 | Active | Active | 10.10 | Active
20 | CCCCCCCCCCCNC1=N[C@H](CO)[C@H](O)[C@H](O)[C@H]1O | 7.47 | 7.32 | Active | 7.37 | Active | Active | 9.62 | Active
21 | Cc1ccc(CNC2=N[C@H](CO)[C@H](O)[C@H](O)C2)cc1 | 4.48 | 5.62 | Active | 6.07 | Active | Active | 9.22 | Active
22 | OC[C@H]1N/C(=N\CC2CC2)[C@H](O)[C@@H](O)[C@H]1O | 7.44 | 8.02 | Active | < 5.85 | Active | Active | 9.41 | Active
